Consider seven compounds from ChEMBL document CHEMBL2321808, “Synthesis and preliminary evaluation in tumor bearing mice of new (18)F-labeled arylsulfone matrix metalloproteinase inhibitors as tracers for positron emission tomography” (J Med Chem, 2013).

Usually IC50 stands for the midpoint of a concentration-inhibition curve. As a reminder, the Kd is a measure of binding affinity in units of concentration.

Calls of active or inactive are those of the source. The rule behind the calls is not given here.

The test system of data set [1] is Mus musculus. As to the kind of experiment: In vivo binding affinity to MMP-9 in human U87MG tumor xenografted in mouse assessed as MMP-9 level after 12 hrs by PET scanning followed by gelatin zymography. Format: functional, organism-based. The settings on record: tested as the 18F-labelled form. An outline of the steps: (§1)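 Xenograft tumors excised within 12 h after PET, frozen at −80 °C, ground, and lysed in 1% Triton X-100. Supernatant run on 10% SDS-PAGE containing 0.1% gelatin. Gel renatured in 2.5% Triton X-100, then developed 24 h at 37 °C in 50 mM Tris-HCl pH 7.4, 10 mM CaCl2, 0.5 μM ZnCl2, and stained with Coomassie. MMP-2 read at 72 kDa, MMP-9 at 92 kDa.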

Data set [2] concerns Mus musculus. As to the kind of experiment: In vivo binding affinity to MMP-2 in human U87MG tumor xenografted in mouse assessed as MMP-2 level after 12 hrs by PET scanning followed by gelatin zymography. Format: functional, organism-based. Particulars: tested as the 18F-labelled form. An outline of the steps: as §1
On the technique in general: A xenograft is tissue or cells of one species grown in another, often human tumour cells in immunodeficient mice.

Data set [3] concerns the target Stromelysin-1 (Homo sapiens, UniProt P08254). Description: Inhibition of MMP-3 (unknown origin) using Mca-Arg-Pro-Lys-Pro-Val-Glu-Nva-Trp-Arg-Lys-(Dnp)-NH2 as substrate after 4 hrs by fluorometric assay. An outline of the steps: (§2)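 Fluorogenic substrate added at 2 μM final. Fluorescence (ex 325/em 395 nm) read every 15 s for 20 min. Run in triplicate. IC50 from vi/v0 = 1/(1 + [I]/IC50); Ki also derived.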

In data set [4] the target is T1, Interstitial collagenase (Homo sapiens, UniProt P03956).
T1 sequence (P03956 whole entry): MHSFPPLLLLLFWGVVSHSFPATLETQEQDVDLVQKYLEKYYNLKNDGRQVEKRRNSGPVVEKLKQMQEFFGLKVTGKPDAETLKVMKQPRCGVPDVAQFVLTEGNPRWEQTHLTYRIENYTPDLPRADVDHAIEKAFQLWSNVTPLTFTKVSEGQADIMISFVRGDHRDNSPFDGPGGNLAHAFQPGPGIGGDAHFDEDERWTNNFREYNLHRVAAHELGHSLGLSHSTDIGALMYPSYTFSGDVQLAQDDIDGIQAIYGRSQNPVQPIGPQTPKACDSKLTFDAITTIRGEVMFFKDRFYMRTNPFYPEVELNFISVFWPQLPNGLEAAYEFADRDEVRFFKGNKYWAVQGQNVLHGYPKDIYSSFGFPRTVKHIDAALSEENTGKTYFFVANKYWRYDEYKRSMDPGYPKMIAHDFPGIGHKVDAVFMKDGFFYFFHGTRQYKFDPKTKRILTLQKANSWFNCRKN
As to the kind of experiment: Inhibition of MMP-1 (unknown origin) using Mca-Lys-Pro-Leu-Gly-Leu-Dap(Dnp)-Ala-Arg-NH2 as substrate after 4 hrs by fluorometric assay. An outline of the steps: as §2

Data set [5] addresses Macrophage metalloelastase (Homo sapiens, UniProt P39900). As to the kind of experiment: Inhibition of MMP-12 (unknown origin) using Mca-Lys-Pro-Leu-Gly-Leu-Dap(Dnp)-Ala-Arg-NH2 as substrate after 4 hrs by fluorometric assay. An outline of the steps:
as §2

For data set [6], the target named is Collagenase 3 (Homo sapiens, UniProt P45452). Description: Inhibition of MMP-13 (unknown origin) using Mca-Lys-Pro-Leu-Gly-Leu-Dap(Dnp)-Ala-Arg-NH2 as substrate after 4 hrs by fluorometric assay. An outline of the steps: as §2
The target in data set [7] is 72 kDa type IV collagenase (Homo sapiens, UniProt P08253). As to the kind of experiment: Inhibition of MMP-2 (unknown origin) using Mca-Lys-Pro-Leu-Gly-Leu-Dap(Dnp)-Ala-Arg-NH2 as substrate after 4 hrs by fluorometric assay. An outline of the steps: as §2
Data set [8] addresses Matrix metalloproteinase-14 (Homo sapiens, UniProt P50281). Description: Inhibition of human recombinant MMP-14 catalytic domain using Mca-Lys-Pro-Leu-Gly-Leu-Dap(Dnp)-Ala-Arg-NH2 as substrate after 4 hrs by fluorometric assay. An outline of the steps: as §2
The target in data set [9] is Matrix metalloproteinase-9 (Homo sapiens, UniProt P14780). Description: Inhibition of MMP-9 (unknown origin) using Mca-Lys-Pro-Leu-Gly-Leu-Dap(Dnp)-Ala-Arg-NH2 as substrate after 4 hrs by fluorometric assay. An outline of the steps:
as §2

Data set [10] deals with Albumin (Homo sapiens, UniProt P02768). As to the kind of experiment: Binding affinity to human serum albumin by 19F NMR titration assay. Format: ADME. An outline of the steps: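 19F NMR at 310.0 K; ligand at 1.0 mM final (dissolved in DMSO, brought to volume with PBS pH 7.4 containing 10% D2O), TFA as chemical-shift reference. Fatty-acid-free human serum albumin added stepwise (0.36 mM aliquots in PBS or solid) up to protein:ligand 3:1; scans raised from 64 to 16 384 along the titration.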

Data set [11] has as its system Mus musculus. Description: In vivo inhibition of MMP in CD1 nude mouse xenografted with human U87MG cells at 7.4 MBq after 100 mins by PET imaging analysis in presence of ilomastat. Format: functional, organism-based. Set-up: dose or concentration left out as unconfirmed. The settings on record: U-87MG ATCC, tested as the 18F-labelled form. An outline of the steps:
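U-87 MG xenografted female CD1 nude mice received ilomastat i.p. at 40–160 mg/kg, 30 min before iv tracer (~7.4 MBq). Static 30-min PET acquired 100 min post-injection. %ID/g measured over whole tumor, rim and core.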

In data set [12] the test system is Liver. As to the kind of experiment: Biodistribution in CD1 nude mouse liver at 7.4 MBq, iv after 10 mins by PET imaging analysis. Format: ADME, organism-based. Particulars: in vivo. An outline of the steps:
(§3)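 Healthy CD1 nude mice, 6–8 weeks old (n = 2–3 per tracer), under isoflurane anesthesia. Tracer given by tail-vein catheter, ~7.4 MBq in 0.15–0.30 mL PBS. Dynamic PET from injection to 2.5 h. Organ ROIs drawn and counts calibrated against an [18F]fluoride phantom. Uptake decay-corrected and expressed as %ID/g.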

Data set [13] has as its system Mus musculus. Description: Biodistribution in CD1 nude mouse small intestine at 7.4 MBq, iv after 10 mins by PET imaging analysis. Format: ADME, organism-based. Particulars: in vivo. An outline of the steps:
as §3

Data set [14] deals with Mus musculus. Description: Biodistribution in CD1 nude mouse small intestine at 7.4 MBq, iv after 140 mins by PET imaging analysis. Format: ADME, organism-based. The settings on record: in vivo. An outline of the steps:
(§4)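 Healthy CD1 nude mice, 6–8 weeks, 2–3 per tracer, anesthetized with isoflurane. Tail-vein injection via catheter in PBS, with residual syringe dose checked. Dynamic PET from injection to 2.5 h, 3D EM reconstruction, no attenuation or scatter correction, phantom-calibrated. Manual ROIs on organs; decay-corrected uptake expressed as % ID/g.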

Data set [15] relates to Liver. As to the kind of experiment: Biodistribution in CD1 nude mouse liver at 7.4 MBq, iv after 45 mins by PET imaging analysis. Particulars: in vivo, 0.75 h. Format: ADME, organism-based. An outline of the steps: as §4
Data set [16] in a line: Drug uptake in tumor in CD1 nude mouse xenografted with human U87MG cells at 7.4 MBq after 45 mins by PET imaging analysis. Format: ADME, Neoplasm, U-87MG ATCC. Particulars: in vivo, 0.75 h.
Data set [17] can be described thus: Drug uptake in small tumor in CD1 nude mouse xenografted with human U87MG cells assessed as uniform distribution at 7.4 MBq after 45 mins by PET imaging analysis. The settings on record: in vivo, 0.75 h. Format: ADME, Neoplasm, U-87MG ATCC.
Data set [18] can be described thus: Drug uptake in large tumor in CD1 nude mouse xenografted with human U87MG cells assessed as accumulation within the rim at 7.4 MBq after 45 mins by PET imaging analysis. Format: ADME, Neoplasm, U-87MG ATCC. The settings on record: in vivo, 0.75 h.
Data set [19] is described as follows: Drug uptake in tumor in CD1 nude mouse xenografted with human U87MG cells at 7.4 MBq after 100 mins by PET imaging analysis. Format: ADME, Neoplasm, U-87MG ATCC. The settings on record: in vivo.
Data set [20] in a line: Drug uptake in tumor in […] CD1 nude mouse xenografted with human U87MG cells after 10 mins by PET imaging analysis. Format: ADME, organism-based, Neoplasm, U-87MG ATCC. Particulars: read-out: Drug uptake.
Data set [21] is described as follows: Drug uptake in tumor in […] CD1 nude mouse xenografted with human U87MG cells after 100 mins by PET imaging analysis. Format: ADME, organism-based, Neoplasm, U-87MG ATCC. Particulars: in vivo.
Data set [22] in a line: Drug uptake in small tumor in CD1 nude mouse xenografted with human U87MG cells assessed as uniform distribution at 7.4 MBq after 100 mins by PET imaging analysis. Format: ADME, Neoplasm, U-87MG ATCC. The settings on record: in vivo.
Data set [23] in a line: Drug uptake in large tumor in CD1 nude mouse xenografted with human U87MG cells assessed as accumulation within the rim at 7.4 MBq after 100 mins by PET imaging analysis. Format: ADME, Neoplasm, U-87MG ATCC. Particulars: in vivo.

Chain of 72 kDa type IV collagenase (P08253 whole entry, the tested form may be a part): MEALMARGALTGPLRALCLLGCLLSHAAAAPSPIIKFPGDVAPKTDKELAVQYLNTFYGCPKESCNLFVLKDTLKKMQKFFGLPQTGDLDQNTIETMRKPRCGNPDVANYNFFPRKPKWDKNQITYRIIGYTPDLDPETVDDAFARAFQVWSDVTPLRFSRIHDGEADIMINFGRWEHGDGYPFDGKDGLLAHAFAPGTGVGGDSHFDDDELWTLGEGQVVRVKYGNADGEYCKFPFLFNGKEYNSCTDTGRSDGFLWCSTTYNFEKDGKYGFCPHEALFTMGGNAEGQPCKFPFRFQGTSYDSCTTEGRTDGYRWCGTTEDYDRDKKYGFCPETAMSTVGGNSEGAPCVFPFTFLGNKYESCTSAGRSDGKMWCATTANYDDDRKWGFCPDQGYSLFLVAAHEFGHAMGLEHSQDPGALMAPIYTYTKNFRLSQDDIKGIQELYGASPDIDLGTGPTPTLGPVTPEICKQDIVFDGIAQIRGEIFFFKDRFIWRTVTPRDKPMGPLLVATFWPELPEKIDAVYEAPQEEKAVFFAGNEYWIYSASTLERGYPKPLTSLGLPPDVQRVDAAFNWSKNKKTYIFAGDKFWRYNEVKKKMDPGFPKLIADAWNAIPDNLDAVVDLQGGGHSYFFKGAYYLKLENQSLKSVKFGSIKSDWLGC
Chain of Macrophage metalloelastase (P39900 whole entry): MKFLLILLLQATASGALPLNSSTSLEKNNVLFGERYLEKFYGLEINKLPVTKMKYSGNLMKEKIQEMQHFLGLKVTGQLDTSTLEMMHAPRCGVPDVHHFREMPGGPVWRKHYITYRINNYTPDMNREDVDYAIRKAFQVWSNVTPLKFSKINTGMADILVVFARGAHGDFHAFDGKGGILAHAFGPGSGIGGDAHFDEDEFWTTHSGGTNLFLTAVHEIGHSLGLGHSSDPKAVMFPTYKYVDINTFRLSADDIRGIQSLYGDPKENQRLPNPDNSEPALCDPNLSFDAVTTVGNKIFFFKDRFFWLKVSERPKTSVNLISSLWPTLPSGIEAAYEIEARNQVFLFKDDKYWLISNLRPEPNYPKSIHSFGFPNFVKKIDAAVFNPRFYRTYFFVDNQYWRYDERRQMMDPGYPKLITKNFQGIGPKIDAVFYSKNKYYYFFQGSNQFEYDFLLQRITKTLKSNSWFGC
Chain of Matrix metalloproteinase-9 (P14780 whole entry): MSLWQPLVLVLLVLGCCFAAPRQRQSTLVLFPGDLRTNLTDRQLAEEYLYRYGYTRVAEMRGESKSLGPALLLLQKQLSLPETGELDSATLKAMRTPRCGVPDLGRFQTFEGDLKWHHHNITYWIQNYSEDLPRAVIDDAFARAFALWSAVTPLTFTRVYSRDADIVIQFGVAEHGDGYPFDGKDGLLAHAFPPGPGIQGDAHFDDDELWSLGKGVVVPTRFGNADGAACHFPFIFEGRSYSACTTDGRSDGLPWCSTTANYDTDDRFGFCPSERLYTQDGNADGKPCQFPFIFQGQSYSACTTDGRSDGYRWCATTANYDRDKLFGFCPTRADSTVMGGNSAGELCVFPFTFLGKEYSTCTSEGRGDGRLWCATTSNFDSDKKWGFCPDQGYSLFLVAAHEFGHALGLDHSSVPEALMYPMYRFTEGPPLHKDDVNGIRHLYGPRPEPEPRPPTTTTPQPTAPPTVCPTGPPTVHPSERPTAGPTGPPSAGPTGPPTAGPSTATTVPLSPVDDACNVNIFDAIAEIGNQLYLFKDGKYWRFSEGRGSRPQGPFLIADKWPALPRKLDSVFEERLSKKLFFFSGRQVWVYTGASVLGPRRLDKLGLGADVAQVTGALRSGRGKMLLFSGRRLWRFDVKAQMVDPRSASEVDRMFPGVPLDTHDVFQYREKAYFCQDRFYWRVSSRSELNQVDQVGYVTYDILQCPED
Chain of Stromelysin-1 (P08254 whole entry): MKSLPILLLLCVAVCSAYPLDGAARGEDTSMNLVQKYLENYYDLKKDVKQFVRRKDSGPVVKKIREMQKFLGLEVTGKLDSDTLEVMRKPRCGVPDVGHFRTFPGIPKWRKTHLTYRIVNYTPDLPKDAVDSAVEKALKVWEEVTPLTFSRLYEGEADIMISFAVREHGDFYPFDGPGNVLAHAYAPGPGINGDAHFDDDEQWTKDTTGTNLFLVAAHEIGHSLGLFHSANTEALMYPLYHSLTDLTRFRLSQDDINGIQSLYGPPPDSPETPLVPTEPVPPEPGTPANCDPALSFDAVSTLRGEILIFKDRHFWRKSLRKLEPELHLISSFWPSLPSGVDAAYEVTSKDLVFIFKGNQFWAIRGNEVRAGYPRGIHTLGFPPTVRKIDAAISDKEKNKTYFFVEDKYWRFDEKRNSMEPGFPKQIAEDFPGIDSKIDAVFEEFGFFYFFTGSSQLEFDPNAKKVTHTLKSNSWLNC
Chain of Albumin (P02768 whole entry): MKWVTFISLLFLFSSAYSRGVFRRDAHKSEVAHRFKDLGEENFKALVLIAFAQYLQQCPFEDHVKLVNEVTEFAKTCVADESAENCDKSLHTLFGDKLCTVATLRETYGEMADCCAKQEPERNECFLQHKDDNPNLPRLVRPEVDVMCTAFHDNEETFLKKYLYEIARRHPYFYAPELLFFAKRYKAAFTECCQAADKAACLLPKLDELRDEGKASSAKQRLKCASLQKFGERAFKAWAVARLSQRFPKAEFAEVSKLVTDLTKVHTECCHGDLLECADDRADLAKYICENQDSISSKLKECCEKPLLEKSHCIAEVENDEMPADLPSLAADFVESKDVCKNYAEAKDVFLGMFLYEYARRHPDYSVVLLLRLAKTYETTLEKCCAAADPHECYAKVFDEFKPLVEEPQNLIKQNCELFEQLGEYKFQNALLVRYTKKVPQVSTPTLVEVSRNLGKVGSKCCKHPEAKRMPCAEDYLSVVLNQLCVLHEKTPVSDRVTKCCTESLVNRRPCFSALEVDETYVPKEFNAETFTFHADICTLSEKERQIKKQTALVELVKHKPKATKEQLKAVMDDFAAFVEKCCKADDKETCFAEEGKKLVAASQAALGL

Consider `O=C(O)Cc1ccccc1S(=O)(=O)c1ccc(-c2ccc(OCCF)cc2)cc1`, for which the result in [1] and in data set [2] was Active. The concentration for half-maximal inhibition (IC50) turned out to be 7100 nM in [3]; 18500 nM in data set [4]; 44 nM in [5]; 22 nM in [6]; 16 nM in data set [7]; 1600 nM in [8]. Moreover, half-maximal inhibition in [9] (IC50) required 107 nM. For the same compound, the equilibrium dissociation constant (Kd) in data set [10] was found to be 140000 nM. Besides, the inhibition entry in data set [11] was “Active”.

For the compound `O=C(O)Cc1ccccc1S(=O)(=O)c1ccc(-c2ccc(NC(=O)C[18F])cc2)cc1`, the Drug uptake in data set [12] was found to be 11%; in [13], 2.4 % ID/g; in [14], 12.4 % ID/g; in data set [15], 6.1 % ID/g.

For the compound `OC[C@H]1OC(O)[C@H]([18F])[C@@H](O)[C@@H]1O` (some centres undefined) [FLUDEOXYGLUCOSE F 18], the Drug uptake in data set [16] is 4.39 % ID/g; in data set [17] it was “Active”; in data set [18], “Active”.

With `CC(C)(C)OC(=O)Cc1ccccc1S(=O)(=O)c1ccc(-c2ccc(OCC[18F])cc2)cc1`, the Drug uptake was found to be 21.6 % ID/g in data set [12] and 4.1 % ID/g in data set [13].

On to `O=C(O)Cc1ccccc1S(=O)(=O)c1ccc(-c2ccc(NC(=O)CF)cc2)cc1`, for which the concentration for half-maximal inhibition (IC50) in data set [3] is 6800 nM; in data set [4], 6100 nM; in data set [5], 500 nM; in data set [6], 220 nM; in data set [7] it was 61 nM; in [8], 4600 nM. In addition, in [9], the concentration for half-maximal inhibition (IC50) is 1500 nM. Besides, binding in [10] was characterised by a dissociation constant (Kd) of 10000 nM.

As for `O=C(O)Cc1ccccc1S(=O)(=O)c1ccc(-c2ccc(OCC[18F])cc2)cc1`, the Drug uptake in data set [19] came out at 1.4 % ID/g; in data set [12], 11.2 % ID/g; in data set [13], 2.5 % ID/g; in [14], 13.1 % ID/g; in data set [15], 8.5 % ID/g; in data set [21] it was 1.7 % ID/g. The Drug uptake result in [22] and in [23] was “Active” each time. The tissue uptake at 10 min in data set [20] was determined as 1.1 %ID/g.

On to `O=C(O)Cc1ccccc1S(=O)(=O)c1ccc(-c2ccc(F)cc2)cc1`, for which the IC50 in data set [3] was 67000 nM; in data set [4], 11500 nM; in data set [5], 400 nM; in data set [6] it was 386 nM; in data set [7], 230 nM; in data set [8], 4800 nM. In data set [9], this compound gave an IC50 of 3600 nM.
